Experimental data: ChEMBL document CHEMBL4177770, “Discovery of MK-6169, a Potent Pan-Genotype Hepatitis C Virus NS5A Inhibitor with Optimized Activity against Common Resistance-Associated Substitutions” (J Med Chem, 2018)
Changes are numbered by the printed parent chain.

Legend:
[1] = tested on: T1, Nonstructural protein 5A (Hepatitis C virus), Q5L478 [Y93H]; assay: Inhibition of NS5A Y93H mutant in HCV genotype 1a infected in HuH7 replicon cells assessed as decrease in viral replication after 3 days by RT-PCR method; format: cell-based; settings: Hepatitis C virus subtype 1a
T1 sequence (whole entry): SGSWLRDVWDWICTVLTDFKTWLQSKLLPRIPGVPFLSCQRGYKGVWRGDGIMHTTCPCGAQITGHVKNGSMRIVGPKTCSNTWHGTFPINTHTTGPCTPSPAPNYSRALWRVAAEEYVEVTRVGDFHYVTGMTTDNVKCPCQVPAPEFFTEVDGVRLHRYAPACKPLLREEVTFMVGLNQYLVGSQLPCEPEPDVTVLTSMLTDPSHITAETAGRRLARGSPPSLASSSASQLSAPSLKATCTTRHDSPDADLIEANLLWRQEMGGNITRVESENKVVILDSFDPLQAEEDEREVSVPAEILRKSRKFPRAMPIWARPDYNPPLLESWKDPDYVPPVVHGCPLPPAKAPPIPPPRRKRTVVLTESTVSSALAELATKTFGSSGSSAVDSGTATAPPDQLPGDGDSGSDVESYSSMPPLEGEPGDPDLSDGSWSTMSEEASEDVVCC

[2] = molecular target: T2, Nonstructural protein 5A (Hepatitis C virus) (UniProt Q5L478); assay: Inhibition of NS5A in HCV genotype 3a infected in HuH7 replicon cells assessed as decrease in viral replication after 3 days by RT-PCR method; format: cell-based; settings: Hepatitis C virus subtype 3a
T2 sequence (whole entry): T1 sequence (whole entry) with H93Y

[3] = molecular target: T2, Nonstructural protein 5A (Hepatitis C virus); assay: Inhibition of NS5A L31M mutant in HCV genotype 2b infected in HuH7 replicon cells assessed as decrease in viral replication after 3 days by RT-PCR method; format: cell-based; settings: Hepatitis C virus subtype 2b
[4] = molecular target: T2, Nonstructural protein 5A (Hepatitis C virus); assay: Inhibition of NS5A in HCV genotype 1b infected in HuH7 replicon cells assessed as decrease in viral replication after 3 days by RT-PCR method; format: cell-based; settings: Hepatitis C virus subtype 1b
[5] = Resistance ratio of EC90 for NS5A in HCV genotype 1b infected in HuH7 replicon cells to EC90 for NS5A in HCV genotype 1a infected in HuH7 replicon cells; format: cell-based
[6] = Resistance ratio of EC90 for NS5A L31M mutant in HCV genotype 2b infected in HuH7 replicon cells to EC90 for NS5A in HCV genotype 1a infected in HuH7 replicon cells; format: cell-based
[7] = Resistance ratio of EC90 for NS5A in HCV genotype 3a infected in HuH7 replicon cells to EC90 for NS5A in HCV genotype 1a infected in HuH7 replicon cells; format: cell-based
[8] = Resistance ratio of EC90 for NS5A in HCV genotype 4a infected in HuH7 replicon cells to EC90 for NS5A in HCV genotype 1a infected in HuH7 replicon cells; format: cell-based
[9] = molecular target: T2, Nonstructural protein 5A (Hepatitis C virus); assay: Inhibition of NS5A L31V mutant in HCV genotype 1a infected in HuH7 replicon cells assessed as decrease in viral replication after 3 days by RT-PCR method; format: cell-based; settings: Hepatitis C virus subtype 1a
[10] = molecular target: T2, Nonstructural protein 5A (Hepatitis C virus); assay: Inhibition of NS5A in HCV genotype 4a infected in HuH7 replicon cells assessed as decrease in viral replication after 3 days by RT-PCR method; format: cell-based; settings: Hepatitis C virus subtype 4a
[11] = tested on: Hepatitis C virus subtype 1a; assay: Resistance ratio of EC90 for NS5A L31V mutant in HCV genotype 1a infected in HuH7 replicon cells to EC90 for NS5A in HCV genotype 1a infected in HuH7 replicon cells; format: cell-based
[12] = tested on: Hepatitis C virus subtype 1a; assay: Resistance ratio of EC90 for NS5A Y93H mutant in HCV genotype 1a infected in HuH7 replicon cells to EC90 for NS5A in HCV genotype 1a infected in HuH7 replicon cells; format: cell-based
[13] = molecular target: T2, Nonstructural protein 5A (Hepatitis C virus); assay: Inhibition of NS5A in HCV genotype 1a infected in HuH7 replicon cells assessed as decrease in viral replication after 3 days by RT-PCR method; format: cell-based; settings: Hepatitis C virus subtype 1a
[14] = Oral bioavailability in Wistar Han rat at 10 mg/kg by LC/MS method; format: ADME, organism-based; settings: in vivo
Summary of the method: (§1)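 Male Wistar Han rats, two per dosing group, dosed orally at 10 mg/kg in 10% TWEEN. Plasma was separated from collected blood by centrifugation and analysed by LC/MS.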

[15] = Cmax in Wistar Han rat at 10 mg/kg, po by LC/MS method; format: ADME, organism-based; parameters: dose 10 mg/kg, route oral; settings: in vivo; summary of the method: as §1
[16] = AUC in Wistar Han rat at 10 mg/kg, po by LC/MS method; format: ADME, organism-based; settings: in vivo; summary of the method: as §1
[17] = Clearance in Wistar Han rat at 2 mg/kg, iv by LC/MS method; format: ADME, organism-based; settings: in vivo
Summary of the method: (§2)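 Male Wistar Han rats, two per group, dosed IV at 2 mg/kg in 60% PEG200. Plasma was obtained by centrifuging the blood, and compound concentrations were measured by LC/MS.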

[18] = Half life in Wistar Han rat at 2 mg/kg, iv by LC/MS method; format: ADME, organism-based; settings: in vivo; summary of the method: as §2
[19] = Drug level in Wistar Han rat at 10 mg/kg, po measured at 24 hrs by LC/MS method; format: ADME, organism-based; settings: in vivo, read-out: Drug uptake; summary of the method: as §1

Row | Structure (SMILES) | EC90 [1] | EC90 [2] | EC90 [3] | EC90 [4] | Ratio [5] | Ratio [6] | Ratio [7] | Ratio [8] | EC90 [9] | EC90 [10] | Ratio [11] | Ratio [12] | EC90 [13] | bioavailability [14] | Cmax [15] | AUC [16] | clearance [17] | half-life [18] | concentration at 24 h [19]
1 | COC(=O)N[C@H](C(=O)N1CCC[C@H]1c1ncc(-c2cc(F)c3c(c2)O[C@@H](c2ccc4c(c2)CCCO4)n2c-3cc3cc(-c4cnc([C@@H]5CCCN5C(=O)[C@@H](NC(=O)OC)C5CCOCC5)[nH]4)ccc32)[nH]1)C(C)C | 356 pM | 9 pM | 1070 pM | 3 pM | < 10 | < 10 | < 10 | < 10 | 7 pM | 6 pM | < 10 | < 10 | 5 pM | – | – | – | – | – | –
2 | COC(=O)N[C@H](C(=O)N1CCC[C@H]1c1ncc(-c2cc(F)c3c(c2)O[C@@H](c2cc4c(s2)CCC4)n2c-3cc3cc(-c4cnc([C@@H]5CCCN5C(=O)[C@@H](NC(=O)OC)C5CCOCC5)[nH]4)ccc32)[nH]1)C(C)C | 39 pM | 22 pM | 64 pM | 5 pM | < 10 | < 10 | < 10 | < 10 | 13 pM | 4 pM | < 10 | < 10 | 5 pM | – | – | – | – | – | –
3 | COC(=O)N[C@H](C(=O)N1CCC[C@H]1c1ncc(-c2cc(F)c3c(c2)O[C@@H](c2ccc(C(F)(F)F)s2)n2c-3cc3cc(-c4cnc([C@@H]5CCCN5C(=O)[C@@H](NC(=O)OC)C5CCOCC5)[nH]4)ccc32)[nH]1)C(C)C | 23 pM | 6 pM | 10 pM | 5 pM | < 10 | < 10 | < 10 | < 10 | 5 pM | 3 pM | < 10 | < 10 | 3 pM | – | – | – | – | – | –
4 | COC(=O)N[C@H](C(=O)N1CCC[C@H]1c1ncc(-c2cc(F)c3c(c2)O[C@@H](c2cc4ccccc4s2)n2c-3cc3cc(-c4cnc([C@@H]5CCCN5C(=O)[C@@H](NC(=O)OC)C5CCOCC5)[nH]4)ccc32)[nH]1)C(C)C | 111 pM | 11 pM | 57 pM | 3 pM | – | – | – | – | 8 pM | 4 pM | – | 20 | 5 pM | – | – | – | – | – | –
5 | COC(=O)N[C@H](C(=O)N1CCC[C@H]1c1ncc(-c2cc(F)c3c(c2)O[C@@H](c2ccc(C(F)F)s2)n2c-3cc3cc(-c4cnc([C@@H]5CCCN5C(=O)[C@@H](NC(=O)OC)C5CCOCC5)[nH]4)ccc32)[nH]1)C(C)C | 15 pM | 10 pM | 16 pM | 6 pM | < 10 | < 10 | < 10 | < 10 | 5 pM | 4 pM | < 10 | < 10 | 4 pM | – | – | – | – | – | –
6 | COC(=O)N[C@H](C(=O)N1CCC[C@H]1c1ncc(-c2cc(F)c3c(c2)O[C@@H](c2ccc4c(c2)OCCC4)n2c-3cc3cc(-c4cnc([C@@H]5CCCN5C(=O)[C@@H](NC(=O)OC)C5CCOCC5)[nH]4)ccc32)[nH]1)C(C)C | 35 pM | 8 pM | 19 pM | 6 pM | < 10 | < 10 | < 10 | < 10 | 5 pM | 7 pM | < 10 | < 10 | 4 pM | 0.8% | 0.032 µM | 130 nM·h | 0.66 L/h/kg | 3.2 h | –
7 | CCCc1ccc([C@@H]2Oc3cc(-c4cnc([C@@H]5CCCN5C(=O)[C@@H](NC(=O)OC)C(C)C)[nH]4)cc(F)c3-c3cc4cc(-c5cnc([C@@H]6CCCN6C(=O)[C@@H](NC(=O)OC)C6CCOCC6)[nH]5)ccc4n32)s1 | 9 pM | 5 pM | 12 pM | 6 pM | < 10 | < 10 | < 10 | < 10 | 3 pM | 2 pM | < 10 | < 10 | 2 pM | – | – | – | – | – | –
8 | COC(=O)N[C@H](C(=O)N1CCC[C@H]1c1ncc(-c2cc(F)c3c(c2)O[C@@H](c2ccc(C4CC4)s2)n2c-3cc3cc(-c4cnc([C@@H]5CCCN5C(=O)[C@@H](NC(=O)OC)C5CC6CCC(C5)O6)[nH]4)ccc32)[nH]1)C(C)C (some centres not stated) | 28 pM | 12 pM | 19 pM | 4 pM | – | – | – | – | 6 pM | 8 pM | – | – | 5 pM | 2.5% | 0.024 µM | 330 nM·h | 0.78 L/h/kg | 3.9 h | 0.003 µM
9 | COC(=O)N[C@H](C(=O)N1CCC[C@H]1c1ncc(-c2cc(F)c3c(c2)O[C@@H](c2ccc(C4CC4)s2)n2c-3cc3cc(-c4cnc([C@@H]5CCCN5C(=O)[C@@H](NC(=O)OC)C5CCO[C@H](C)C5)[nH]4)ccc32)[nH]1)C(C)C (some centres not stated) | 9 pM | 7 pM | 14 pM | 4 pM | – | – | – | – | 3 pM | 10 pM | – | – | 4 pM | 1.4% | 0.025 µM | 210 nM·h | 0.66 L/h/kg | 4.7 h | 0.001 µM
